HCV NS3 hel inh: inhibitors of HCV NS3 helicase, primary screen, biochemical, Cy5 molecular beacon fluorescence; Hepatitis C virus NS3 helicase; NS3 helicase DNA unwinding; inhibition, % at 10.9 µM; 0.56% of 290,000 active; AID 1800, 2009;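 active = inhibition above the mean of all tested compounds plus 3 SD, set per campaign, cut at about 35% in these data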;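 also: 0% = DMSO wells and 100% = thioflavine S control wells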
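System: NS3 helicase fragment of HCV / Schedule: 1 h at 25 °C / Control set: DMSO alone as 0% and 110 µM thioflavine S as 100% / Reagent: Cy5/quencher beacon DNA duplex and ATP to start / Technique: Cy5 fluorescence / Replication: singlicate / Evaluation: % inhibition of end-to-start signal ratio versus controls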
rCAG RNA binder: binders of r(CAG) RNA repeats, primary screen, biochemical, fluorescence; r(CAG) RNA repeat, TO-PRO-1 dye displacement fluorescence; inhibition, % at 3 µM; 1.3% of 370,000 active; AID 651821, 2012;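 active = inhibition above the plate cutoff, the mean of all test compounds on that plate plus 3 SD, cut at about 35% in these data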;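 also: 0% = DMSO alone and 100% = 100 µM mitoxantrone as full dye displacement; higher means more dye released from RNA so lower well fluorescence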
TAAR1 antagonist: human TAAR1 antagonists, primary screen, Fluo-8 calcium fluorescence, CHO RD-HGA16 cells; Trace amine-associated receptor 1 (Homo sapiens), Q96RJ0; antagonist; inhibition, % at 3 µM; 1.5% of 360,000 active; AID 624466, 2012;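 active = inhibition above a per-plate cutoff, the mean inhibition of test compounds on that plate plus 3 SD, cut at about 49% in these data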;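 also: 0% = DMSO plus EC80 beta-PEA response and 100% = DMSO alone without agonist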
Target sequence (Q96RJ0 whole entry, looked up): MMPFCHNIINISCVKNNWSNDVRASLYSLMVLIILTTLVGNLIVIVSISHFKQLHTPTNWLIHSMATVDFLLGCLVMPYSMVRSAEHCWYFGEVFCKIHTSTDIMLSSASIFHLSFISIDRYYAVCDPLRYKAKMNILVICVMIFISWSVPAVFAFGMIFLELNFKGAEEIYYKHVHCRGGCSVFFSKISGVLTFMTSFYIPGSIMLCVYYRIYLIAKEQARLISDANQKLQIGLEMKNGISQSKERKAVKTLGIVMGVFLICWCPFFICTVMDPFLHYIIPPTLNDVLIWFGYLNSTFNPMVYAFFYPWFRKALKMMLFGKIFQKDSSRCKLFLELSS
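Assay system: RD-HGA16 CHO cells with stable hTAAR1 and Gα16 / Reagent: EC80 β-phenethylamine stimulus / Doses: 3 µM, single point / Timing: dye loading 75 min at 37 °C, then 30 min room temperature / Measured by: Fluo-8 intracellular calcium dye fluorescence, real-time kinetic reads / Controls: vehicle wells and EC80 agonist wells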
HCV core dimer: inhibitors of HCV core protein dimerization, primary screen, biochemical, TR-FRET, high-throughput | inhibition, % at 5 µM | 0.33% of 300,000 active | TR-FRET GST/Flag-core106 dimerization, 1536-well;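 active = inhibition above the mean of all tested compounds plus 3 SD, set per screening campaign, cut at about 45% in these data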
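Material: Tagged HCV core106 pair (GST and Flag) | Amount: GST-core106 13.5 nM, Flag-core106 17 nM | Medium: KF-containing HEPES buffer, pH 7.45, DTT, CHAPS, BSA | Reagent: Eu donor and XL665 acceptor anti-tag antibodies | Schedule: 4 h at 22.5 °C | Technique: Time-resolved FRET, ex 340 nm, em 617 and 671 nm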
TAAR1 agonist: human TAAR1 agonists, primary screen, Fluo-8 calcium fluorescence, CHO RD-HGA16 cells. vehicle wells 0%, saturating PEA agonist 100%. activation, % at 3 µM. 0.99% of 360,000 active;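 active = activation above the mean activation of all test compounds in the run plus 3 SD, cut at about 38% in these data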
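Benchmarks: low control DMSO, high control PEA (EC100); System: CHO RD-HGA16 cells carrying human TAAR1 plus Gα16; Detection: Fluo-8 fluorescence, 5 s baseline then 140 s kinetic read; Schedule: 17-24 h plating, Fluo-8 75 min 37 °C, 30 min RT; Read-out basis: % activation from peak over basal fluorescence ratio, DMSO-to-PEA scaled.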
TAAR1 ag conf: human TAAR1 agonists, retest of hits, confirmation, Fluo-8 calcium fluorescence, CHO RD-HGA16 cells; shares compounds with TAAR1 agonist; scaled: DMSO 0%, maximal phenethylamine 100%; activation, % at 3 µM; 82% of 2,400 active;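 active = activation above a cutoff set at the run's mean compound activation plus 3 SD, cut at about 39% in these data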
Ga16 ag counter: nonselective calcium mobilization agonists, CHO-Ga16 cells, counter-screen for hTAAR1 agonist project, cell-based, fluorescence, CHO-Ga16 parental line | shares compounds with TAAR1 agonist | Fluo-8 calcium fluorescence; normalized to maximal ATP response, DMSO zero | activation, % at 3 µM | 50% of 2,400 active | AID 651787, 2012;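 active = activation above the run cutoff, the mean activation over all tested wells plus 3 SD, cut at about 12% in these data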;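 also: 0% = DMSO wells and 100% = maximal ATP response on the peak over basal ratio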
TAAR1 desensitize: TAAR1 desensitization by agonist hits, confirmation, counter-screen for TAAR1 agonist project, cell-based, fluorescence, tachyphylaxis; shares compounds with TAAR1 agonist; CHO RD-HGA16 hTAAR1, Fluo-8 calcium, beta-PEA response inhibition; inhibition, % at 3 µM; 46% of 2,400 active; AID 651951, 2012;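 active = inhibition above the run cutoff, the mean inhibition of all test compounds plus 3 SD, cut at about 49% in these data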;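 also: beta-PEA stimulus applied at its EC80; loss of beta-PEA calcium signal after compound pretreatment read as receptor desensitization; 0% = DMSO with beta-PEA at EC80 and 100% = DMSO alone without agonist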
Ga16 antag count: inhibition of ATP-evoked calcium response in CHO-Ga16 cells, counter-screen for TAAR1 agonist project, cell-based, fluorescence; inhibition, % at 3 µM; CHO-Ga16 ATP-induced calcium, Fluo-8 fluorescence; 39% of 2,400 active; shares compounds with TAAR1 agonist; AID 651952, 2012;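 active = inhibition above the plate's mean compound inhibition plus 3 SD, computed per plate, cut at about 22% in these data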;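 also: 0% = EC80 ATP with DMSO and 100% = DMSO wells without ATP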
Numbers without * were called inactive; · = no result shown. A selection: hits, their analogues and other compounds. The true share with any hit is near 3.7%.

SMILES	HCV NS3 hel inh	rCAG RNA binder	TAAR1 antagonist	HCV core dimer	TAAR1 agonist	TAAR1 ag conf	Ga16 ag counter	TAAR1 desensitize	Ga16 antag count
O=C(O)c1ccc2c3c(cccc13)C(=O)N(c1ccccc1)C2=O	18	8	8	10	-1	·	·	·	·
Cc1ccc(NC(=O)COC(=O)c2ccc3c(c2)C(=O)N(CCc2ccccc2)C3=O)c(C)c1	2	-2	14	-2	77*	64*	4	18	-2
COc1ccccc1NS(=O)(=O)c1cccc(NC(=O)Nc2ccc(Cl)cc2)c1	3	31	76*	6	56*	46*	19*	93*	58*
CCOc1ccc(NC(=O)CSc2nnc(-c3n[nH]c4c3CCC4)n2N)cc1	·	0	·	·	·	·	·	·	·
Cc1ccc(Nc2cc(C)nn2-c2nc(C)cc(C)n2)cc1	5	-2	-30	-58	-1	·	·	·	·
Cc1cc(NC2CCCCC2)nc(NCc2ccccc2)n1	-74	6	19	-11	67*	76*	52*	59*	39*
O=C(/C=C/c1ccc(Cl)cc1Cl)NC(=S)Nc1ccc(CN2CCOCC2)cc1	-15	-3	-6	4	1	·	·	·	·
C[C@H]1Cn2nnc(-c3ccccc3)c2Cn2c3ccccc3c(=O)n21	·	7	·	·	·	·	·	·	·
Cc1cc(C)c2cc3c(N)c(C(=O)N4CCc5ccccc5C4)sc3nc2c1	6	14	12	4	78*	56*	12*	40	39*
Cn1c(=O)cc(Nc2ccc(Cl)cc2)[nH]c1=O	-14	4	8	7	48*	67*	0	44	13
CCOc1ccc(-c2c(C(=O)N/N=C/c3ccccc3)nnn2-c2nonc2N)cc1	6	7	-15	3	51*	43*	30*	13	15
Cc1ccc(-c2c(C(=O)N/N=C/c3ccco3)nnn2-c2nonc2N)cc1	7	3	-1	-19	88*	111*	79*	23	7
O=C(NCCc1ccccc1)c1cccc(NC(=O)C2CC2)c1	·	0	10	·	0	·	·	·	·
COc1ccc(-c2csc(N)n2)cc1	6	-2	-17	-3	1	·	·	·	·
Cn1c(=O)cc(Nc2ccccc2)[nH]c1=O	4	0	-8	-6	18	·	·	·	·
Cc1nc(N)nc(N)c1/C=C/C(C)(C)c1ccc(Cl)cc1	-48	3	40	·	53*	72*	42*	72*	48*
O=C(O)C(=Cc1ccncc1)c1cccc2ccccc12	·	2	-5	·	1	·	·	·	·
CCOC(=O)c1c(NC(=O)C(C)N2CCN(C(=O)c3ccco3)CC2)sc2c1CCCC2 (configuration not stated)	-5	0	87*	16	84*	42*	37*	71*	59*
COc1ccc(/C=N/NC(=O)c2ccc(C)cc2)cc1CN1CCN(c2ccc(F)cc2)CC1	3	·	·	8	·	·	·	·	·
CCn1cc(C(=O)O)c(=O)c2cc(F)c(N/N=C/c3ccccc3)cc21	-2	2	70*	21	56*	82*	2	85*	8

Screening data from PubChem BioAssay.
